# pIC50, pKi: −log10 of the molar value.
# Experiments:
# Steryl-sulfatase [1] = target: T1, Steryl-sulfatase (Homo sapiens, UniProt P08842); assay: Inhibitory activity against purified human Steroid sulfatase
# T1 sequence (P08842 whole entry): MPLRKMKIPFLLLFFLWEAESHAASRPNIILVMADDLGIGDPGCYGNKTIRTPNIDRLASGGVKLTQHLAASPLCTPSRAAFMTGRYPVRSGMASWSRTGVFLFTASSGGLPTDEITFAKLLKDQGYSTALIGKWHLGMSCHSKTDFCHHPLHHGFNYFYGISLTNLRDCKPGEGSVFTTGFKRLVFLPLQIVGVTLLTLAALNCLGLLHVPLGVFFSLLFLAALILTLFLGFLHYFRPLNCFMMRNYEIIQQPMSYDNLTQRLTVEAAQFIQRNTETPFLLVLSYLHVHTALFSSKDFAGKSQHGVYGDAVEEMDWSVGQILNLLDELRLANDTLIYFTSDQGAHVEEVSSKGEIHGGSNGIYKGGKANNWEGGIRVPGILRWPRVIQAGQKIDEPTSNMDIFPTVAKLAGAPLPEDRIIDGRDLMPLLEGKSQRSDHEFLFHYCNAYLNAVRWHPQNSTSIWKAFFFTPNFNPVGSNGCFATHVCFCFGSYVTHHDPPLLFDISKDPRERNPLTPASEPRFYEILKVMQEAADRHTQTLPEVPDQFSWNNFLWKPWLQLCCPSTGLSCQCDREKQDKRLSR
# How it was run: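 Homogeneous human STS, purified from recombinant CHO cells, cleaves 4-methylumbelliferyl sulfate (4-MUS). The reaction is followed in a discontinuous fluorimetric assay with and without inhibitor, using a 1 h incubation in the standard format. The IC50 is taken from the inhibition data.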
# Steryl-sulfatase [2] = target: T1, Steryl-sulfatase; assay: Inhibitory activity against Steroid sulfatase expressed in CHO cells; assay type: cell-based
# How it was run: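 Intact CHO cells over-expressing recombinant human STS are given 4-MUS as substrate, using the assay variant for reversible inhibitors. STS activity is measured in the presence of inhibitor, and the IC50 is derived.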
# Steryl-sulfatase [3] = target: T1, Steryl-sulfatase; assay: Inhibitory constant against purified human Steroid sulfatase
# How it was run: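 Kinetic study with purified recombinant human STS and 4-MUS substrate in the discontinuous fluorimetric assay. Substrate turnover rates are measured at various inhibitor concentrations and replotted as Hanes diagrams. Kapp/Vapp ratios are plotted against inhibitor concentration, and Ki is read from the abscissa intercept. Pre-incubation and dextran-activated charcoal treatment were used to test reversibility.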
# MCF7 = assay: Growth stimulation of estrogen receptor positive MCF-7 human breast cancer cells with compound up to 10 uM; not estrogenic; assay type: functional, cell-based
SMILES,pIC50 (Steryl-sulfatase [1]),pIC50 (Steryl-sulfatase [2]),pKi (Steryl-sulfatase [3]),Activity (MCF7)
O=C(Cc1ccccc1)O[C@H]1C[C@H]2CC[C@@H](C1)N2C(=O)NS(=O)(=O)c1ccccc1,< 4.00,< 4.52,–,–
O=C(Cc1ccccc1)O[C@H]1C[C@H]2CC[C@@H](C1)N2C(=O)NS(=O)(=O)c1cc(C(F)(F)F)cc(C(F)(F)F)c1,7.08,5.72,7.12,–
O=C(NN1[C@@H]2CC[C@H]1C[C@@H](OC(=O)Cc1ccccc1)C2)NS(=O)(=O)c1ccc(Cl)cc1,–,5.42,6.05,not estrogenic
O=C(Cc1ccccc1)O[C@H]1C[C@H]2CC[C@@H](C1)N2C(=O)NS(=O)(=O)c1ccc(Br)cc1,–,5.21,5.73,–
N#CC1(OC(=O)Cc2ccccc2)CCN(C(=O)NS(=O)(=O)c2ccc(Cl)cc2)CC1,4.89,4.61,–,–
O=C(Cc1ccccc1)O[C@H]1C[C@H]2CC[C@@H](C1)N2C(=O)NS(=O)(=O)c1ccc(F)cc1,4.30,4.41,–,–
O=C(Cc1ccccc1)OC1CCN(C(=O)NS(=O)(=O)c2ccc(Cl)cc2)CC1,< 4.00,< 4.52,–,–
Cc1ccc(S(=O)(=O)NC(=O)N2[C@@H]3CC[C@H]2C[C@@H](OC(=O)Cc2ccccc2)C3)cc1,4.78,4.43,–,–
C[C@]12CC[C@@H]3c4ccc(OS(N)(=O)=O)cc4CC[C@H]3[C@@H]1CCC2=O [EMATE],–,7.52,6.17,–
O=C(Cc1ccccc1)O[C@H]1C[C@H]2CC[C@@H](C1)N2C(=O)NC(=O)c1ccc(Cl)cc1,–,4.98,5.24,–
O=C(Cc1ccccc1)O[C@H]1C[C@H]2CC[C@@H](C1)N2C(=O)NS(=O)(=O)c1ccc(Cl)cc1,–,5.17,5.62,–
O=C(Cc1ccccc1)O[C@H]1C[C@H]2CC[C@@H](C1)N2C(=O)NS(=O)(=O)c1ccc(C(F)(F)F)cc1,–,5.13,6.28,–
O=C(Cc1ccccc1)O[C@H]1C[C@H]2CC[C@@H](C1)N2C(=O)CS(=O)(=O)c1ccc(Cl)cc1,5.21,5.36,–,–
